Publication PMC7983942 (Clinical Pharmacology and Therapeutics, 2020)
Substitutions are numbered along the chain they refer to.

How the values were obtained:
Format in all cases: in vitro ADME
OATP1B3 = molecular target: T1, OATP1B3 (Homo sapiens, UniProt Q9NPD5); assay: Uptake into transporter-transfected vs wild-type HEK293 cells; settings: rosuvastatin 1 µM, two to four minutes
T1 sequence (Q9NPD5 1-702): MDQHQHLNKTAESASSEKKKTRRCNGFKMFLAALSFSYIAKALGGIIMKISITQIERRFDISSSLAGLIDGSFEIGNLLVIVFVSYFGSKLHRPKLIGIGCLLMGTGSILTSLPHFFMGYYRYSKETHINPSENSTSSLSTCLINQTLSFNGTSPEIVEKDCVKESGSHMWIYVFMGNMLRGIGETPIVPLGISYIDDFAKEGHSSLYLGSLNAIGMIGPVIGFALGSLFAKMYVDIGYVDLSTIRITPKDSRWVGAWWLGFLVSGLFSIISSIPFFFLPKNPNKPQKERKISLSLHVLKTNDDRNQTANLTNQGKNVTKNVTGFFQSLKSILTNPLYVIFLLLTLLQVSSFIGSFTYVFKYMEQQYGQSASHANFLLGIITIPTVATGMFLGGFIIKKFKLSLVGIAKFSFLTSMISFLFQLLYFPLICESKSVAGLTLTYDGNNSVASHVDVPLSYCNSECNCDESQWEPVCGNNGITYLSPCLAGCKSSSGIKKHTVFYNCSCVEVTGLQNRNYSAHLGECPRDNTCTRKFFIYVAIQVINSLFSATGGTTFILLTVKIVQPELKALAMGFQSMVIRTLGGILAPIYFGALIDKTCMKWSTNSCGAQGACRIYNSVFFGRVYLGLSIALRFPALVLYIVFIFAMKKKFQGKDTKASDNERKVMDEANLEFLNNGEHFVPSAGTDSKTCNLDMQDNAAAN
Method in brief: (§1)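 HEK293 cells stably transfected with OATP1B1*1A, OATP1B3 or OATP2B1, plus wild-type cells, were seeded on poly-D-lysine plates. Culture was 48 h at 37°C in DMEM with 10% FBS, pyruvate, nonessential amino acids and GlutaMAX. Test compound was 1 µM for 2 min; rosuvastatin probe was 1 µM over 2–4 min. Cells were washed four times in ice-cold buffer and lysed in methanol with internal standard. Readouts were uptake ratio versus wild-type and glucuronide/probe ratio of ratios; mean ± SD, n=3 in one experiment.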

OATP1B1*5 = molecular target: T2, OATP1B1*5 (Homo sapiens, UniProt Q9Y6L6, V174A); assay: Uptake into OATP1B1 variant-transfected vs wild-type HEK293 cells; settings: for Uptake ratio (vs. wild‐type HEK293 cells): 2 minutes
T2 sequence (Q9Y6L6 1-691 V174A): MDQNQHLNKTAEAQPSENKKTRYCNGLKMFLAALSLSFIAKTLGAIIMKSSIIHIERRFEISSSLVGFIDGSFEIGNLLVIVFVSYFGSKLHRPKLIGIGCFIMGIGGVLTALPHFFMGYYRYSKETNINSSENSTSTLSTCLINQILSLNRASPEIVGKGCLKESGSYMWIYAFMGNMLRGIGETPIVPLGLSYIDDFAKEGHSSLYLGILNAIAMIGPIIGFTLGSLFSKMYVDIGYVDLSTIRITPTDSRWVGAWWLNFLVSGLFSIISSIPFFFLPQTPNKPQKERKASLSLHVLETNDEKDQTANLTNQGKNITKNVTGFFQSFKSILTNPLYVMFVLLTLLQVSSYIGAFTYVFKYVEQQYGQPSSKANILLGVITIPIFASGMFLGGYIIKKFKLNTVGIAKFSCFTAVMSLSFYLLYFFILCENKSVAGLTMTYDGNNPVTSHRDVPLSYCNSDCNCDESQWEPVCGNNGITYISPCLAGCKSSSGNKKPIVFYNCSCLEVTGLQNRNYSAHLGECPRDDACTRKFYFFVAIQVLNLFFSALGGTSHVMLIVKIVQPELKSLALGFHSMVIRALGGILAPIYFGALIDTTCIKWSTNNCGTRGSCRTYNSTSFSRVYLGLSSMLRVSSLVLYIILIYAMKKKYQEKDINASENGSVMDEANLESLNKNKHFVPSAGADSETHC
Method in brief: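 HEK293 cells stably expressing an OATP1B1 variant, alongside wild-type HEK293, were seeded at 0.5–1.2 × 10⁵ cells/well on poly-D-lysine plates. They grew 48 h at 37°C and 5% CO₂ in DMEM with 10% FBS, 1% pyruvate, nonessential amino acids and GlutaMAX. Substrate was 1 µM (0.5 µM where footnoted) for 2 min, then four ice-cold buffer washes and methanol lysis with internal standard. Uptake ratio (transfected/wild-type) is expressed as % of OATP1B1*14 in the same experiment; n=3 determinations.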

OATP1B1*1A = molecular target: T3, OATP1B1*1A (Homo sapiens, UniProt Q9Y6L6); assay: Uptake into transporter-transfected vs wild-type HEK293 cells
T3 sequence (Q9Y6L6 1-691): T2 sequence (Q9Y6L6 1-691 V174A) with A174V
Method in brief: as §1

[1] = experiment 1, substrate concentration 0.5 µM

CC(C)c1nc(N(C)S(C)(=O)=O)nc(-c2ccc(F)cc2)c1/C=C/[C@@H](O)C[C@@H](O)CC(=O)O [Rosuvastatin]
Uptake ratio (vs. wild‐type HEK293 cells), probe (OATP1B3): 69.8 ± 1.9 | Uptake ratio as percentage of OATP1B1*14 in the same experiment (OATP1B1*5; [1]): 16% | Uptake ratio (vs. wild‐type HEK293 cells) (OATP1B1*5; [1]): 2.4 ± 0.4 | Uptake ratio as percentage of OATP1B1*14 in the same experiment (OATP1B1*5; experiment 2, substrate 1 µM): 15% | Uptake ratio (vs. wild‐type HEK293 cells) (OATP1B1*5; experiment 2, substrate 1 µM): 5.9 ± 0.5 | Uptake ratio (vs. wild‐type HEK293 cells) (OATP1B1*1A; experiment 3, substrate 1 µM, 2 minutes): 51 ± 1.4 | Uptake ratio (vs. wild‐type HEK293 cells), probe (OATP1B1*1A; rosuvastatin 1 µM, two to four minutes): 51.3 ± 1.4
